Test [1] relates to Escherichia coli. As to the kind of experiment: Antimicrobial activity against Escherichia coli 2297257 B-W isolated from patient with pyelonephritis assessed as >3-log reduction in urinary bacterial titer after 20 hrs. It is filed as functional, Urine.
In test [2] the test system is Escherichia coli. As to the kind of experiment: Antimicrobial activity against Escherichia coli 1889646 B-F isolated from patient with pyelonephritis assessed as >3-log reduction in urinary bacterial titer after 8 hrs. The class given is functional, Urine. Put shortly: (§1)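 Urine was collected on day 3 of i.v. therapy (steady state) over 4-h intervals from infusion start (0–4 to 20–24 h), stored at –80°C and sterile filtered. It was serially diluted twofold (1:0 up to 1:131,072) in the patient's own pre-dose drug-free urine. Microdilution used a final inoculum of 1.0 x 10^6 to 9.5 x 10^6 CFU/ml, incubated 18 h at 37°C in air. 10 µl was subcultured onto 5% blood Columbia agar for 24 h at 37°C. The bactericidal endpoint was >99.9% (>3-log) kill, reported as a reciprocal titer.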

Test [3] has as its system Escherichia coli. Briefly: Antimicrobial activity against Escherichia coli 1821385 B-C isolated from patient with pyelonephritis by Etest. The class given is functional.
The subject of test [4] is Enterococcus faecalis. Briefly: Antimicrobial activity against Enterococcus faecalis 2215770 B-T isolated from patient with pyelonephritis assessed as >3-log reduction in urinary bacterial titer after 12 hrs. It is filed as functional, Urine. The method, boiled down:
(§2)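 Urine was collected before dosing and on day 3 of i.v. therapy (steady state), in 4-h intervals from infusion start (0–4 to 20–24 h), stored at −80°C and sterile filtered. It was serially diluted twofold (1:0 to 1:131,072) in the patient's drug-free pre-dose urine. Microdilution used an inoculum of 1.0 x 10^6–9.5 x 10^6 CFU/ml, incubated 18 h at 37°C, then subcultured 24 h on blood agar. The endpoint was >99.9% kill, reported as reciprocal titer.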

Test [5] has as its system Escherichia coli. Briefly: Antimicrobial activity against Escherichia coli 1889645 B-I isolated from patient with pyelonephritis assessed as >3-log reduction in urinary bacterial titer after 8 hrs. The class given is functional, Urine. The method, boiled down: as §1
Test [6] concerns Staphylococcus haemolyticus. Briefly: Antimicrobial activity against Staphylococcus haemolyticus 1949819 B-M isolated from patient with pyelonephritis assessed as >3-log reduction in urinary bacterial titer after 20 hrs. The class given is functional, Urine.
The test system of test [7] is Enterococcus faecalis. Briefly: Antimicrobial activity against Enterococcus faecalis 2215770 B-T isolated from patient with pyelonephritis assessed as >3-log reduction in urinary bacterial titer after 24 hrs. It is filed as functional, Urine. Put shortly:
as §2

For test [8], the system named is Escherichia coli. Briefly: Antimicrobial activity against Escherichia coli 2297257 B-W isolated from patient with pyelonephritis by Etest. It is filed as functional.
For test [9], the system named is Escherichia coli. As to the kind of experiment: Antimicrobial activity against Escherichia coli 1821385 B-C isolated from patient with pyelonephritis assessed as >3-log reduction in urinary bacterial titer after 12 hrs. It is filed as functional, Urine. The method, boiled down:
as §1

The test system of test [10] is Escherichia coli. Briefly: Antimicrobial activity against Escherichia coli 1821385 B-C isolated from patient with pyelonephritis assessed as >3-log reduction in urinary bacterial titer after 8 hrs. The class given is functional, Urine. The method, boiled down: as §1
The test system of test [11] is Escherichia coli. As to the kind of experiment: Antimicrobial activity against Escherichia coli 1780063 B-A isolated from patient with pyelonephritis assessed as >3-log reduction in urinary bacterial titer after 20 hrs. It is filed as functional, Urine. Put shortly: as §2
For test [12], the system named is Escherichia coli. Briefly: Antimicrobial activity against Escherichia coli 1821385 B-C isolated from patient with pyelonephritis assessed as >3-log reduction in urinary bacterial titer after 16 hrs. It is filed as functional, Urine. Put shortly: as §1
The subject of test [13] is Staphylococcus haemolyticus. Briefly: Antimicrobial activity against Staphylococcus haemolyticus 1949819 B-M isolated from patient with pyelonephritis assessed as >3-log reduction in urinary bacterial titer after 24 hrs. The class given is functional, Urine.
In test [14] the test system is Escherichia coli. Briefly: Antimicrobial activity against Escherichia coli 1889645 B-I isolated from patient with pyelonephritis by Etest. It is filed as functional.
For test [15], the system named is Pseudomonas aeruginosa. As to the kind of experiment: Antimicrobial activity against Pseudomonas aeruginosa 2062713 B-Q isolated from patient with pyelonephritis assessed as >3-log reduction in urinary bacterial titer after 24 hrs. The class given is functional, Urine.
Test [16] relates to Escherichia coli. Briefly: Antimicrobial activity against Escherichia coli 1780064 A-X isolated from patient with pyelonephritis assessed as >3-log reduction in urinary bacterial titer after 12 hrs. It is filed as functional, Urine. Put shortly:
as §2

In test [17] the test system is Escherichia coli. As to the kind of experiment: Antimicrobial activity against Escherichia coli 1821386 B-D isolated from patient with pyelonephritis assessed as >3-log reduction in urinary bacterial titer after 24 hrs. The class given is functional, Urine. The method, boiled down:
as §1

The test system of test [18] is Pseudomonas aeruginosa. As to the kind of experiment: Antimicrobial activity against Pseudomonas aeruginosa 1821383 B-E isolated from patient with pyelonephritis assessed as >3-log reduction in urinary bacterial titer after 12 hrs. It is filed as functional, Urine.
Test [19] has as its system Pseudomonas aeruginosa. As to the kind of experiment: Antimicrobial activity against Pseudomonas aeruginosa 1821383 B-E isolated from patient with pyelonephritis assessed as >3-log reduction in urinary bacterial titer after 8 hrs. It is filed as functional, Urine.
The subject of test [20] is Enterococcus faecalis. As to the kind of experiment: Antimicrobial activity against Enterococcus faecalis 2215767-10 B-S isolated from patient with pyelonephritis assessed as >3-log reduction in urinary bacterial titer after 12 hrs. It is filed as functional, Urine. The method, boiled down:
as §2

The test system of test [21] is Staphylococcus epidermidis. Briefly: Antimicrobial activity against Staphylococcus epidermidis 2297262-9 B-V isolated from patient with pyelonephritis assessed as >3-log reduction in urinary bacterial titer after 12 hrs. It is filed as functional, Urine.
Test [22] concerns Escherichia coli. As to the kind of experiment: Antimicrobial activity against Escherichia coli 2062716 B-R isolated from patient with pyelonephritis by Etest. It is filed as functional.
For test [23], the system named is Staphylococcus epidermidis. As to the kind of experiment: Antimicrobial activity against Staphylococcus epidermidis 1949822 B-J isolated from patient with pyelonephritis assessed as >3-log reduction in urinary bacterial titer after 4 hrs. The class given is functional, Urine.
The subject of test [24] is Escherichia coli. Briefly: Antimicrobial activity against Escherichia coli 2062716 B-R isolated from patient with pyelonephritis assessed as >3-log reduction in urinary bacterial titer after 4 hrs. The class given is functional, Urine. Put shortly:
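Patient urine was collected on day 3 of i.v. therapy (steady state) over 4-h intervals after infusion start, stored at –80°C, and sterile filtered. It was twofold serially diluted (1:0 to 1:131,072) in the patient's own pre-dose drug-free urine, inoculated to 1.0 x 10^6–9.5 x 10^6 CFU/ml, and incubated for 18 h at 37°C. Subcultures were grown on blood agar for 24 h. The UBT is the reciprocal of the highest dilution giving >99.9% kill.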

The subject of test [25] is Staphylococcus epidermidis. As to the kind of experiment: Antimicrobial activity against Staphylococcus epidermidis 1949822 B-J isolated from patient with pyelonephritis assessed as >3-log reduction in urinary bacterial titer after 20 hrs. The class given is functional, Urine.
Test [26] relates to Enterococcus faecalis. Briefly: Antimicrobial activity against Enterococcus faecalis 2215767-10 B-S isolated from patient with pyelonephritis assessed as >3-log reduction in urinary bacterial titer after 8 hrs. It is filed as functional, Urine. Put shortly:
as §2

The subject of test [27] is Staphylococcus aureus. As to the kind of experiment: Antimicrobial activity against Staphylococcus aureus 2215767-9 B-S isolated from patient with pyelonephritis assessed as >3-log reduction in urinary bacterial titer after 16 hrs. The class given is functional, Urine.
Test [28] has as its system Enterococcus faecalis. Briefly: Antimicrobial activity against Enterococcus faecalis 2215767-10 B-S isolated from patient with pyelonephritis by Etest. The class given is functional.
For test [29], the system named is Escherichia coli. Briefly: Antimicrobial activity against Escherichia coli 1889647 B-H isolated from patient with pyelonephritis assessed as >3-log reduction in urinary bacterial titer after 20 hrs. The class given is functional, Urine. The method, boiled down:
as §1

Test [30] deals with Enterococcus faecalis. As to the kind of experiment: Antimicrobial activity against Enterococcus faecalis 2297262-10 B-V isolated from patient with pyelonephritis assessed as >3-log reduction in urinary bacterial titer after 24 hrs. It is filed as functional, Urine. The method, boiled down:
as §2

Test [31] relates to Pseudomonas aeruginosa. Briefly: Antimicrobial activity against Pseudomonas aeruginosa 1821383 B-E isolated from patient with pyelonephritis assessed as >3-log reduction in urinary bacterial titer after 16 hrs. The class given is functional, Urine.
For test [32], the system named is Pseudomonas aeruginosa. Briefly: Antimicrobial activity against Pseudomonas aeruginosa 1821383 B-E isolated from patient with pyelonephritis assessed as >3-log reduction in urinary bacterial titer after 20 hrs. The class given is functional, Urine.
Test [33] has as its system Staphylococcus aureus. As to the kind of experiment: Antimicrobial activity against Staphylococcus aureus 1889640 A-Z isolated from patient with pyelonephritis assessed as >3-log reduction in urinary bacterial titer after 24 hrs. The class given is functional, Urine.
The subject of test [34] is Staphylococcus aureus. Briefly: Antimicrobial activity against Staphylococcus aureus 2215767-9 B-S isolated from patient with pyelonephritis assessed as >3-log reduction in urinary bacterial titer after 12 hrs. It is filed as functional, Urine.

From ChEMBL document CHEMBL1649151, “Urinary bactericidal activity of Doripenem versus that of levofloxacin in patients with complicated urinary tract infections or pyelonephritis” (Antimicrob Agents Chemother, 2009) come the findings set out here.

≈ marks a conversion by molar mass, not a printed value.

`C[C@@H](O)[C@H]1C(=O)N2C(C(=O)O)=C(S[C@@H]3CN[C@H](CNS(N)(=O)=O)C3)[C@H](C)[C@H]12` [DORIPENEM]: the urinary bactericidal titer turned out to be 32800 titer in test [1]; 32800 reciprocal titer in test [2]; 1024 reciprocal titer in test [4]; 32800 reciprocal titer in test [5]; 2048 reciprocal titer in [6]; 512 reciprocal titer in test [7]. The urinary bactericidal titer is 32800 reciprocal titer in [9]; 256 reciprocal titer in test [10]; 4096 reciprocal titer in test [11]; 8192 reciprocal titer in test [12]; 128 reciprocal titer in test [13]. In addition, the minimal inhibitory concentration (MIC) (commonly the smallest concentration in the dilution series that meets the test's criterion for growth inhibition) in [3] amounted to 0.03 µg/mL (≈ 0.0713 µM); in [8], 0.015 µg/mL (≈ 0.0357 µM); in [14], 0.03 µg/mL (≈ 0.0713 µM).
As for `C[C@H]1COc2c(N3CCN(C)CC3)c(F)cc3c(=O)c(C(=O)O)cn1c23.C[C@H]1COc2c(N3CCN(C)CC3)c(F)cc3c(=O)c(C(=O)O)cn1c23.O` [LEVOFLOXACIN], the urinary bactericidal titer in test [15] was 2 reciprocal titer; in test [16], 256 reciprocal titer; in test [17] it was 2048 reciprocal titer; in test [18], 128 reciprocal titer; in test [19], 128 reciprocal titer; in test [20], 1 reciprocal titer. Further, the urinary bactericidal titer was 4 reciprocal titer in [21]; 4 reciprocal titer in [23]; 1024 reciprocal titer in test [24]; 2 reciprocal titer in test [25]; 0 reciprocal titer in test [26]; 0 reciprocal titer in [27]. The urinary bactericidal titer in [29] was determined as 512 reciprocal titer; in test [31], 128 reciprocal titer; in [32] it was 128 reciprocal titer; in test [33], 64 reciprocal titer; in test [34] it was 1 reciprocal titer. Moreover, the minimum inhibitory concentration (MIC) in test [22] was 0.032 µg/mL; in test [28], greater than 32 µg/mL. In addition, the Time in test [30] stood at 0 h.
